Laboratory results published in the EternaBench riboswitch data.

System: MS2 coat protein
Test: apparent Kd, MS2 coat protein; higher = weaker binding; RNA-MaP array; FMN 200 µM where present
Outline: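 Designs were transcribed by stalled E. coli RNA polymerase on Illumina sequencing-chip clusters. They were titrated with SNAP-549-labelled MS2 coat protein from 0.7 or 1.5 nM, doubling to 3 µM, without and then with constant ligand. Buffer: 100 mM Tris-HCl pH 7.5, 80 mM KCl, 4 mM MgCl2, BSA, DTT, yeast tRNA, Tween-20. Green signal was normalised to red-channel RNA signal and control-cluster median Fmax. Apparent Kd is the median of filtered per-cluster binding-curve fits.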

[1] = designed as: OFF switch for flavin mononucleotide, no ligand
[2] = ligand present: flavin mononucleotide, designed as: OFF switch for flavin mononucleotide
[3] = designed as: ON switch for flavin mononucleotide, no ligand
[4] = ligand present: flavin mononucleotide, designed as: ON switch for flavin mononucleotide

| Sequence | apparent Kd [1] [nM] | apparent Kd [2] [nM] | apparent Kd [3] [nM] | apparent Kd [4] [nM] |
| --- | --- | --- | --- | --- |
| AAGUCAGCAGGAUAUGCGAUGGUGUACUAGGUAGUUUGCCCACAUGAGGAUCACCCAUGUAGAAGGGCUGGCUA | 14.7 | 21.4 | – | – |
| GCUUUUAAGGGAGGAUAUUGUUACAUGAGGAUCACCCAUGUGGCGGGAUGAUAUCUUAACAGGAACGAGAAGGCCCAAACGCGA | 35.7 | 65.4 | – | – |
| UGCUGACGAGGAUAUACAUGAGGAUCACCCAUGUUGGUUCAGCGACUUCGGUCGCAAUGUAGAAGGCGUCAGCU | 410 | 277 | – | – |
| UUUUACGAAGGAUAUACAUUUUUUUUAUUAUUUUCAUUAUUACAUGAGGAUCACCCAUGUAGAAGGUCGAUUUU | 24.3 | 23.7 | – | – |
| AAUUGAAACGUAGGAUAUCGCUAUAAAUUAAUUCGAGAAGGACGUACAUGAGGAUCACCCAUGUUAAAUGGUGUAGUUUAGUUG | 108 | 270 | – | – |
| AGAGUGUCAGGAUAUCCUGCUGUGCGGAAUCUGUAUUCACGGGAGAAGGGACAUGAGGAUCACCCAUGUUUGAG | 18.9 | 28.1 | – | – |
| AGGGUGGGCUCAGGAUAUCAGGAAGAGAUGUGGACAUGAGGAUCACCCAUGUACCAGUGUUGUUAUGAGAAGGGAGAUACUGUA | – | – | 52.3 | 28.8 |
| UGCCGUAGAGGAUAUACAUUGAAUUUGAUUCAUGUAAAACUACAUGAGGAUCACCCAUGUAGAAGGCUAUGGCU | 17.9 | 34.4 | – | – |
| GGUACUAUCACAGGAUAUGCUUUCCUUUGGGAAGCAGAAGGGUGUAACAUGAGGAUCACCCAUGUGGUGCCAGGGCGCGAGCCC | – | – | 137 | 16.7 |
| GGAUAGGACAGAGGAUAUACGUGCUGGAGAUACUAGCAAAAUUUCCUCACAUGAGGAUCACCCAUGUAGAAGGCUGUCCUAUCG | 32.6 | 478 | – | – |
| CGGUUCUGAGGAUAUCCACCCUCAUACAUGAGGAUCACCCAUGUUCACCCUUGGGUUCCCGGAGAAGGCAGUUUUC | 233 | 570 | – | – |
| GCCAAGGUACAGAAGGGACUACAUGAGGAUCACCCAUGUGUUUCUGCACGUAAAUGAUACAGUGGUCAGGAUAUGUGCUCCAAA | 9.49 | 25.8 | – | – |
| GCGGUACAUGAGGAUCACCCAUGUCAGGAUAUCCGCUGUUUGUUAAUAAACAGGCGGUGGAGAAGGGACUUCGC | 34.9 | 36.7 | – | – |
| UACCAAUUUUUGGUAUUACACUAUGAGGAUAUCAUAUAUGAAUACAUGAGGAUCACCCAUGUGUGUGAGAAGGCAUAAUUUAUA | – | – | 28.1 | 10.5 |
| UCGUAUACACAAGGAUAUCGAUGGCUUGUAGAUCCUACAUGAGGAUCACCCAUGUUUUUAUAUUGUGAGAAGGUGUAGUGUCGU | – | – | 1320 | 1210 |
| AAAAUACAUGAGGAUCACCCAUGUGAGUCGAACGCAGGAUAUCGCCGUUGAAAAGGGCGGCGAGAAGGGUGCCGAA | – | – | 62.5 | 46.8 |
| CGGGAGUCAGGAUAUACGAACAUGUCGCCAGAUGUCAUGGUACAUGAGGAUCACCCAUGUAGAAGGGAGGAGAU | 139 | 103 | – | – |
| AAAAAACAUGAGGAUCACCCAUGUCUUCGGACGUGAGGAUAUGUACAGACUUCGGUCUGUACAGAAGGCACGUAAA | – | – | 51 | 23 |
| AAGACAUGAGGAUCACCCAUGUAAAGACCGGUCGAUCAAUGUGAGGAUAUACGAUAAUUGAUAGGGUAGAAGGCACUGGGUUGA | – | – | 264 | 151 |

| Sequence | apparent Kd [1] [nM] | apparent Kd [2] [nM] | apparent Kd [3] [nM] | apparent Kd [4] [nM] |
| --- | --- | --- | --- | --- |
| GUGUACAGAGGAUAUGCUGGAAUCUAGCGAAGCUAGGUUCCACAUGAGGAUCACCCAUGUAGAAGGCUGUACAC | 23.3 | 14.2 | – | – |
| ACCUGACAUGAGGAUCACCCAUGUCAGGAUAUGUACAUCAGGAAAAAAAAACUGAUGUACAGAAGGGACUUGGG | 22.4 | 18.1 | – | – |
| UCCGUGUGAGGAUAUUACGCUGUUCGGGAAACGCUCAUAGGUAAGAAGGCACAUGAGGAUCACCCAUGUCCAUA | 23.7 | 54.8 | – | – |
| UUAAAUCAUGUAGGAUAUGCGUGGAGAAACUAUGCAGAAGGACAUGAGGAUCACCCAUGUGCUUCCGUCUGCGUACAGAUGGUA | 26.3 | 156 | – | – |
| UAUACACAUGAGGAUCACCCAUGUGAGGAUAUGCGUACGUUGUCCGUAGGCGACGUGCGCAGAAGGCGCAAGGU | 72.7 | 104 | – | – |
| AUCUAUCAUGUAGGAUAUGCGUGGCGAAGCUAUGCAGAAGGACAUGAGGAUCACCCAUGUCUUUCUGUCUGCGGACGGACAGGA | 23.6 | 72.7 | – | – |
| UUUUAACAUGAGGAUCACCCAUGUGAGGAUAUCGAAAUUUAUAUUAAUAUUUAUUAUUCGAGAAGGCACAUUUU | 152 | 167 | – | – |
| CGGGCGCGAGUAGGAUAUGUAUAUUUGCCGGGUCCGUGAUCACAUGAGGAUCACCCAUGUGGUAAGCAGAAGGAUUCGGUCCGA | 6.04 | 7.8 | – | – |
| CCGGGAAUAUUAAAUACCUCAACAUGAGGAUCACCCAUGUUGCAGGAUAUCAAUGAGUUGGAAAAUGAGAAGGGCAGCGGGAGA | 5.81 | 7.34 | – | – |
| CUCUUACAUGAGGAUCACCCAUGUGAGGAUAUAGCGGCCUGAUGAGGGAUCAACAUCGCUAGAAGGUACUUGGG | 101 | 106 | – | – |
| AGUACUCAAAGAGUACGCAUACGCACAUGAGGAUCACCCAUGUAGGAUAUGCUACUCAAAGAGUAGUAGAAGGACAUAUACCUC | 4.31 | 4.46 | – | – |
| UUGAGGUGCAAGAAGGAUCACAUGAGGAUCACCCAUGUAAUAUAAAGUCUCGAGAUUUUAUAUUGAUAGGAUAUUGCACCGAAC | – | – | 42.2 | 6.26 |
| CGGUACUAGGGAGGAUAUGGGAAGAUACAUGAGGAUCACCCAUGUUUAAGAAUGCCGAGAGGCAACUAGAAGGCCCUAGUACCU | – | – | 353 | 20.7 |
| AGUUUUGUACAUGAGGAUCACCCAUGUUAAUAUGUGGUAGUCAGAAGGCAUUGAUAGAGUUUUAAUGAGGAUAUGAAUAUUCUG | – | – | 31.8 | 32.3 |
| UGGUCAUGAUCAGGAUAUUAACAUGGGCUACAUUAAGAAGGGAUAGUGAGAUACGAACUACAUGAGGAUCACCCAUGUGUUGUU | – | – | 68.7 | 55.4 |
| CGGGAGUCAGGAUAUACGAACAUGUCGCCAGAUGUCAAGGUACAUGAGGAUCACCCAUGUAGAAGGGAGGAGUU | 91.9 | 56.6 | – | – |
| AUAAUGCGUGCUACGCAAAAUAACGCAGAAGGCCAACAUGAGGAUCACCCAUGUAAAAGAAAGAUGGAGGAUAUGCGGUUUGGC | – | – | 51 | 6.74 |
| GGUUGUCAUCGUCAUCCUUUCGGUACAUGAGGAUCACCCAUGUAGGAUAUGCUGCGUUCGAUGUGGCAGAAGGGCGUGUGUGUU | 22.1 | 40.5 | – | – |
| UAAUUUUUGACAGGAUAUCCAUGUACAUGAGGAUCACCCAUGUAAAAGGGUAGCCUCAUCGGGCAGGAGAAGGGUCGAUAGGCG | 249 | 134 | – | – |

| Sequence | apparent Kd [1] [nM] | apparent Kd [2] [nM] | apparent Kd [3] [nM] | apparent Kd [4] [nM] |
| --- | --- | --- | --- | --- |
| AGGAAGUGAGGAUAUGCAGUCGCUAGUAGACGCUAGCACUUGUAGAAGGCACAUGAGGAUCACCCAUGUUUAAA | 31.3 | 36.3 | – | – |
| AAGCACAGAGGAUAUACAUGGGUGAUAAAAAUCAUGUAAAAACAUGAGGAUCACCCAUGUAGAAGGCUGUGCAA | 22 | 23.1 | – | – |
| UUACGUCCCAUUUACAUGAGGAUCACCCAUGUCGAAAGACAUGAGGAUAUGCUACCUAAUUGGUAGCAGAAGGCAUGGACGUCG | – | – | 662 | 347 |
| AAAGCAACAUGAGGAUCACCCAUGUAGGAUAUCGCUAUUGUAAUCAUGAAACAUGAUUACAAUAGCGAGAAGGACAUAUGCAAA | 11.3 | 12.9 | – | – |
| GUCGUGUGAGGAUAUCGAUUAUGGAAGUCUAGAUCCAUACGCGAGAAGGCACAUGAGGAUCACCCAUGUAAUGG | 337 | 96.1 | – | – |
| GUGUACUGAGGAUAUACAUGAGGAUCACCCAUGUGAAUAAGAUAGAAUAAGAUAAAGUGUAGAAGGCAGAGUGU | 40.8 | 35.4 | – | – |
| GUCAGCUCGUGAGGAUAUACAACACUGCUUCGGCAGUGUAUUAAGAUCACAUGAGGAUCACCCAUGUAGAAGGCACGAGCUUAU | 13.5 | 233 | – | – |
| CGCUCAAUUACUUUGAAUAGAAUCAGAAGGCGUAACAUGAGGAUCACCCAUGUAUUGACGUGUAACGAGGAUAUGAAUUGAGCG | 4.7 | 4.57 | – | – |
| UUUUAACAUGAGGAUCACCCAUGUGAGGAUAUCGAAAUUUAUAUUAAUAUUUUUAAAUCGAGAAGGCACAUUUU | 121 | 109 | – | – |
| GGUCGUCACAUUUACAUGAGGAUCACCCAUGUCGAAAGACAUGAGGAUAUGCAUCCUAAUUGGAUGCAGAAGGCAUGGACGACC | – | – | 445 | 249 |
| GGAUAGGACAGAGGAUAUACGGCUAGGAGAUACUAGCCACUAUUCCUCACAUGAGGAUCACCCAUGUAGAAGGCUGUCCUAUCG | 16.9 | 109 | – | – |
| CCUCCCUGAGGAUAUCCACCCUCAUACAUGAGGAUCACCCAUGUUCAACCCUGGGUUCCCGGAGAAGGCAGCUUCC | 260 | 263 | – | – |
| GGGUACAUAGGAGGAUAUCAUGUAAAUACAUGAGGAUCACCCAUGUCGAUGGAGACAUCGGAGAUUGAGAAGGCCGAUGUACCG | – | – | 240 | 10.6 |
| GUGAAACAUGAGGAUCACCCAUGUCAGGAUAUGAUACUAUGUACUUCGGUACAUAGUAUCAGAAGGGACAGUGA | 77.9 | 101 | – | – |
| GGUGCGUAUGUGAGGAUAUGCUGGUCCUUGGAUCAGCAGAAGGCACAUGAGGAUCACCCAUGUGGUGUCGUGCC | 114 | 20.8 | – | – |
| GCCGCUGUAGGAUAUGCCAGGGUGGCAGCUUGAUGUGUGGCACAUGAGGAUCACCCAUGUAGAAGGACAGAAAG | 18.7 | 50.8 | – | – |
| AUCAGCUCGUAAGGAUAUACGUCACUGCGUCAGCAGUGUGGUAAGAUCACAUGAGGAUCACCCAUGUAGAAGGGACGAGCUGAU | 15.6 | 142 | – | – |
| GGUGUCGUAUGAGGAUAUGGUCAGCUUUGCUGACCAGAAGGCAUGUCAAUAGACAUGAGGAUCACCCAUGUAGUAAAGACACCA | – | – | 441 | 43.4 |
